Results: ChEMBL document CHEMBL4257576, “4-Iminooxazolidin-2-one as a Bioisostere of the Cyanohydrin Moiety: Inhibitors of Enterovirus 71 3C Protease” (J Med Chem, 2018)
pEC50, pKi: −log10 of the molar value. Active and inactive are the calls of the source. No cut-off for these calls is given here.

Key:
[1] = target: Genome polyprotein (Enterovirus A71, UniProt A0A1D8D5K2); experiment: Inhibition of EV71 3C protease expressed in Escherichia coli BL21(DE3) using NMA-IEALFQGPPK(DNP)FR as substrate preincubated for 0.5 hrs followed by substrate addition by fluorescence assay
Chain of Genome polyprotein (A0A1D8D5K2 whole entry): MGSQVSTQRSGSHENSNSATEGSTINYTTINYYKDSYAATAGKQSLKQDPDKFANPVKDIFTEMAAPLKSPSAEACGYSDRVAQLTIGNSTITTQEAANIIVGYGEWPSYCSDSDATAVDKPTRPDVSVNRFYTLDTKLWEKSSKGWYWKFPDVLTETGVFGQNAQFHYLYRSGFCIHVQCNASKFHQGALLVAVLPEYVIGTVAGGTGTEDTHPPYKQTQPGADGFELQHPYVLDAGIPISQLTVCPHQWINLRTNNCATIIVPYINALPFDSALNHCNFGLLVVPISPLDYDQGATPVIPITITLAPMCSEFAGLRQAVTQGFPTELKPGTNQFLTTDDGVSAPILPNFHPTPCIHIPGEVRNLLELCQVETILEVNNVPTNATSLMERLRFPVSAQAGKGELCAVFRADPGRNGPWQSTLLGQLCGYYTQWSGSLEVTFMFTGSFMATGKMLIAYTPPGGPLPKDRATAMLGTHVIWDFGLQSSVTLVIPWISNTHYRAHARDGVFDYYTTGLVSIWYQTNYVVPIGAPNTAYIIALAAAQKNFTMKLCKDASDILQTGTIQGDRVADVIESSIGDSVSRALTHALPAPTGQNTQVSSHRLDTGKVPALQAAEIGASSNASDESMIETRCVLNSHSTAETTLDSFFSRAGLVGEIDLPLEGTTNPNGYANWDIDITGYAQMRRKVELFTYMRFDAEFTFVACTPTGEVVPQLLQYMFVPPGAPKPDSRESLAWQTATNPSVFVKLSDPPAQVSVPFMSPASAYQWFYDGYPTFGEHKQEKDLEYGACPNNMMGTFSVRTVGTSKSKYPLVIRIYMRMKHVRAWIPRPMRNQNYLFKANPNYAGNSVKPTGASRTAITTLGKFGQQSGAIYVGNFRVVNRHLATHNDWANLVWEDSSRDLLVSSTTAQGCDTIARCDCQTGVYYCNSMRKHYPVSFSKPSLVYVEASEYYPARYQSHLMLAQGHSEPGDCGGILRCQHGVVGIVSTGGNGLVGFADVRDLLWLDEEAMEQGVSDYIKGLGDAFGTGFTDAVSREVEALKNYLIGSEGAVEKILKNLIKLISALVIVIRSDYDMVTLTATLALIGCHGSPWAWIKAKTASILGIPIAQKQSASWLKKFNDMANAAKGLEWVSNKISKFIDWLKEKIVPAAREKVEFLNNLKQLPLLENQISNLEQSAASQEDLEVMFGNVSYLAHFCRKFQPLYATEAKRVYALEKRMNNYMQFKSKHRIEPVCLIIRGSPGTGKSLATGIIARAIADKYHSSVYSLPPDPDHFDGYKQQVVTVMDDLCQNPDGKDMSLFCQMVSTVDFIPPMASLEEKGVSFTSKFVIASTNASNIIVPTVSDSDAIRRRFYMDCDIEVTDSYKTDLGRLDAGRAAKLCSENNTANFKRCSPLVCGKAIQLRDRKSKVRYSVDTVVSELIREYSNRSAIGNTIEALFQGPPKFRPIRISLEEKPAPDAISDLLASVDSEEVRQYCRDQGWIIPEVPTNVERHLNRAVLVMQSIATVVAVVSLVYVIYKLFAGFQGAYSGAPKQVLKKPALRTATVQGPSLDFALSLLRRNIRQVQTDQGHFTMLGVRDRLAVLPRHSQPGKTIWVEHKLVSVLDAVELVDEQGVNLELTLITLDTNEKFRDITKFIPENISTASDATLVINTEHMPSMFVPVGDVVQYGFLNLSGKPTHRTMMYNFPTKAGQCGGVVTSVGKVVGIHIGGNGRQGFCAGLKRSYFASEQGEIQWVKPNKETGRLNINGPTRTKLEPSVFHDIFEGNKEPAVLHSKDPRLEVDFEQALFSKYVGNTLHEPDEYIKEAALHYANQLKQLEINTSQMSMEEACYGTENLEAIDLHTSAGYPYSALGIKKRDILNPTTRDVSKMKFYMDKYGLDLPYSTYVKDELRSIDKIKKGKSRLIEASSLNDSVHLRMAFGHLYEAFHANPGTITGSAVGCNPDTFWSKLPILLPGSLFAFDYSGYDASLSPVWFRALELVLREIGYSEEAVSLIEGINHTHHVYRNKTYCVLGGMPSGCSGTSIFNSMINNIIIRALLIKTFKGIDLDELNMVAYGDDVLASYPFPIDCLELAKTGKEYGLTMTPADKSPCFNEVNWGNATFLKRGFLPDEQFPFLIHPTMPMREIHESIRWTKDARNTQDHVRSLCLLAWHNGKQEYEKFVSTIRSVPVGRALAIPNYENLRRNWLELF
Procedure, shortened: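 Values reported as Ki (µM), each the mean of three independent experiments with SEM (n=3).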

[2] = test system: Enterovirus A71; experiment: Antiviral activity against Enterovirus A71 infected in human RD cells receiving pEV71-Luc subgenomic replicon stocks from HEK-293T cells; format: functional, organism-based; details: Enterovirus A
Procedure, shortened: (§1)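 Values (EC50, CC50) are the average of three independent experiments, with SEM (n = 3).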

[3] = Cytotoxicity in human RD cells assessed as reduction in cell viability incubated for 24 hrs by WST1 assay; format: cell-based; procedure, shortened: as §1
[4] = Half life in human plasma by HPLC analysis; format: ADME, cell-free
Procedure, shortened: (§2)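 Compound was incubated in human or mouse plasma and its remaining level followed over time to obtain t1/2. Each point is n = 3 with standard deviation bars.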

[5] = Half life in ICR (CD-1) mouse plasma by HPLC analysis; format: ADME, cell-free; procedure, shortened: as §2
[6] = Half life in human liver microsomes at 1 mg/ml in presence of NADPH regenerating system by HPLC analysis; format: ADME, microsome
Procedure, shortened: (§3)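 Human and mouse liver microsomes at 1.0 mg/mL. Compound disappearance was tracked over time to give half-life and intrinsic clearance (Clint, µL/min/mg). Data are the mean of triplicates with SD (n = 3).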

[7] = Half life in mouse liver microsomes at 1 mg/ml in presence of NADPH regenerating system by HPLC analysis; format: ADME, microsome; procedure, shortened: as §3
[8] = Intrinsic clearance in human liver microsomes at 1 mg/ml in presence of NADPH regenerating system by HPLC analysis; format: ADME, microsome; details: read-out: CLH; procedure, shortened: as §3
[9] = Intrinsic clearance in mouse liver microsomes at 1 mg/ml in presence of NADPH regenerating system by HPLC analysis; format: ADME, microsome; details: read-out: CLH; procedure, shortened: as §3
[10] = target: Genome polyprotein (Enterovirus A71) (UniProt A0A1D8D5K2); experiment: Covalent binding affinity to EV71 3C protease expressed in Escherichia coli BL21(DE3) at 2 mg/ml incubated for 2 to 3 hrs and measured after trypsin digestion by LC-MS/MS analysis
Chain of Genome polyprotein (Enterovirus A71) (A0A1D8D5K2 as listed by the source): as the sequence (A0A1D8D5K2 whole entry) above

[11] = Drug metabolism in PBS buffer at pH 7.4; format: physicochemical
[12] = Drug metabolism in ICR (CD-1) mouse plasma by UPLC/Q-TOF-MS analysis; format: ADME, cell-free
Procedure, shortened: (§4)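 Compound was incubated with mouse plasma for 60 min. LC/MS followed loss of the parent peak and appearance of a product peak by retention time, and the product was characterized by tandem MS.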

[13] = Retention time of compound in ICR (CD-1) mouse plasma by UPLC/Q-TOF-MS analysis; format: ADME, cell-free; procedure, shortened: as §4
[14] = test system: Mus musculus; experiment: AUC (0 to t) in ICR (CD-1) mouse at 20 mg/kg, iv administered as single dose by LC-MS analysis; format: ADME, organism-based; details: in vivo
Procedure, shortened: (§5)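 Male mice got a single 20 mg/kg dose, either IV or oral (PO), with separate groups for each route. Plasma concentration–time profiles were followed, and parameters were taken from mean ± SD curves (n = 3).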

[15] = test system: Mus musculus; experiment: Cmax in ICR (CD-1) mouse at 20 mg/kg, iv administered as single dose by LC-MS analysis; format: ADME, organism-based; design: dose 20 mg/kg, route intravenous; details: in vivo; procedure, shortened: as §5
[16] = Tmax in ICR (CD-1) mouse at 20 mg/kg, iv administered as single dose by LC-MS analysis; format: ADME, organism-based; details: in vivo; procedure, shortened: as §5
[17] = Half life in ICR (CD-1) mouse at 20 mg/kg, iv administered as single dose by LC-MS analysis; format: ADME, organism-based; details: in vivo; procedure, shortened: as §5
[18] = test system: Mus musculus; experiment: AUC (0 to t) in ICR (CD-1) mouse at 20 mg/kg, po administered as single dose by LC-MS analysis; format: ADME, organism-based; details: in vivo; procedure, shortened: as §5
[19] = test system: Mus musculus; experiment: Cmax in ICR (CD-1) mouse at 20 mg/kg, po administered as single dose by LC-MS analysis; format: ADME, organism-based; design: dose 20 mg/kg, route oral; details: in vivo; procedure, shortened: as §5
[20] = Tmax in ICR (CD-1) mouse at 20 mg/kg, po administered as single dose by LC-MS analysis; format: ADME, organism-based; details: in vivo; procedure, shortened: as §5
[21] = Half life in ICR (CD-1) mouse at 20 mg/kg, po administered as single dose by LC-MS analysis; format: ADME, organism-based; details: in vivo; procedure, shortened: as §5

Row | Compound | pKi [1] | pEC50 [2] | CC50 at 24 h [3] | also measured
1 | CCCCNC(=O)O[C@H](C#N)[C@H](C[C@@H]1CCCNC1=O)NC(=O)[C@H](Cc1ccc(F)cc1)NC(=O)c1cc(C)on1 | 5.32 | 5.07 | > 100 µM | 
2 | CCN1C(=N)[C@H]([C@H](C[C@@H]2CCCNC2=O)NC(=O)[C@H](Cc2ccc(F)cc2)NC(=O)c2cc(C)on2)OC1=O | 5.45 | 4.77 | > 100 µM | 
3 | Cc1cc(C(=O)N[C@@H](Cc2ccc(F)cc2)C(=O)N[C@@H](C[C@@H]2CCCNC2=O)[C@H](C#N)OC(=O)Nc2ccccc2)no1 |  | 4.88 | > 100 µM | 
4 | Cc1cc(C(=O)N[C@@H](Cc2ccc(F)cc2)C(=O)N[C@@H](C[C@@H]2CCCNC2=O)[C@H]2OC(=O)N(C3CC3)C2=N)no1 | 5.77 | 5.06 | > 100 µM | 
5 | CCNC(=O)O[C@@H](C#N)[C@H](C[C@@H]1CCCNC1=O)NC(=O)[C@H](Cc1ccc(F)cc1)NC(=O)c1cc(C)on1 | 7.29 | 6.12 | > 100 µM | 
6 | Cc1cc(C(=O)N[C@@H](Cc2ccc(F)cc2)C(=O)N[C@@H](C[C@@H]2CCCNC2=O)[C@@H](O)C#N)no1 | 8.40 | 7.06 | > 100 µM | half-life [4]: 11 min; half-life [5]: 7 min; half-life [6]: 8 min; half-life [7]: 6 min; microsomal CLint [8]: 87 µL/min/mg; microsomal CLint [9]: 116 µL/min/mg; Activity [10]: inactive
7 | CCOC(=O)/C=C/[C@H](C[C@@H]1CCNC1=O)NC(=O)[C@@H](CC(=O)[C@@H](NC(=O)c1cc(C)on1)C(C)C)Cc1ccc(F)cc1 |  |  |  | Activity [10]: Active
8 | Cc1cc(C(=O)N[C@@H](Cc2ccc(F)cc2)C(=O)N[C@@H](C[C@@H]2CCCNC2=O)[C@@H]2OC(=O)N(C)C2=N)no1 | 6.68 | 5.99 | > 100 µM | 
9 | Cc1cc(C(=O)N[C@@H](Cc2ccc(F)cc2)C(=O)N[C@@H](C[C@@H]2CCCNC2=O)[C@@H](C#N)OC(=O)NC2CC2)no1 | 5.21 | 4.89 | > 100 µM | 
10 | Cc1cc(C(=O)N[C@@H](Cc2ccc(F)cc2)C(=O)N[C@@H](C[C@@H]2CCCNC2=O)[C@H](C#N)OC(=O)C2CC2)no1 | 6.25 | 5.31 | > 100 µM | 
11 | CCN(C)C(=O)O[C@@H](C#N)[C@H](C[C@@H]1CCCNC1=O)NC(=O)[C@H](Cc1ccc(F)cc1)NC(=O)c1cc(C)on1 |  | < 4.00 | > 100 µM | half-life [5]: > 120 min; Drug metabolism [11]: Metabolite_Notdetected
12 | CCCCNC(=O)O[C@@H](C#N)[C@H](C[C@@H]1CCCNC1=O)NC(=O)[C@H](Cc1ccc(F)cc1)NC(=O)c1cc(C)on1 | 6.35 | 6.16 | > 100 µM | 
13 | CCNC(=O)O[C@H](C#N)[C@H](C[C@@H]1CCCNC1=O)NC(=O)[C@H](Cc1ccc(F)cc1)NC(=O)c1cc(C)on1 | 6.72 | 5.45 | > 100 µM | 
14 | Cc1cc(C(=O)N[C@@H](Cc2ccc(F)cc2)C(=O)N[C@@H](C[C@@H]2CCCNC2=O)[C@H](C#N)OC(=O)NC(C)C)no1 | 7.44 | 6.19 | > 100 µM | half-life [5]: 31 min; Drug metabolism [11]: Metabolite_Detected; Drug metabolism [12]: Metabolite_Detected; Retention_time [13]: 6.41 min
15 | CCCNC(=O)O[C@@H](C#N)[C@H](C[C@@H]1CCCNC1=O)NC(=O)[C@H](Cc1ccc(F)cc1)NC(=O)c1cc(C)on1 | 7.07 | 6.80 | > 100 µM | half-life [5]: 12 min; Drug metabolism [11]: Metabolite_Detected; Drug metabolism [12]: Metabolite_Detected
16 | CNC(=O)O[C@H](C#N)[C@H](C[C@@H]1CCCNC1=O)NC(=O)[C@H](Cc1ccc(F)cc1)NC(=O)c1cc(C)on1 | 7.34 | 6.00 | > 100 µM | 

Row | Compound | pKi [1] | pEC50 [2] | CC50 at 24 h [3] | also measured
17 | Cc1cc(C(=O)N[C@@H](Cc2ccc(F)cc2)C(=O)N[C@@H](C[C@@H]2CCCNC2=O)[C@H](C#N)OC(=O)N(C)C)no1 |  | 4.15 | > 100 µM | 
18 | Cc1cc(C(=O)N[C@@H](Cc2ccc(F)cc2)C(=O)N[C@@H](C[C@@H]2CCCNC2=O)[C@@H]2OC(=O)N(C(C)C)C2=N)no1 | 7.21 | 6.29 | > 100 µM | 
19 | CCCN1C(=N)[C@@H]([C@H](C[C@@H]2CCCNC2=O)NC(=O)[C@H](Cc2ccc(F)cc2)NC(=O)c2cc(C)on2)OC1=O | 7.08 | 6.68 | > 100 µM | half-life [4]: > 120 min; half-life [5]: > 120 min; half-life [6]: 40 min; half-life [7]: 35 min; microsomal CLint [8]: 17 µL/min/mg; microsomal CLint [9]: 20 µL/min/mg; AUCt [14]: 2340 ng·h/mL; Cmax [15]: 8.2 µg/mL; Tmax [16]: 5 min; half-life [17]: 51 min; AUCt [18]: 7.9 mg·min/mL; Cmax [19]: 0.15 µg/mL; Tmax [20]: 15 min; half-life [21]: 60 min; Activity [10]: inactive
20 | Cc1cc(C(=O)N[C@@H](Cc2ccc(F)cc2)C(=O)N[C@@H](C[C@@H]2CCCNC2=O)[C@H]2OC(=O)N(C)C2=N)no1 | 6.55 | 5.40 | > 100 µM | 
21 | CCCN1C(=N)[C@H]([C@H](C[C@@H]2CCCNC2=O)NC(=O)[C@H](Cc2ccc(F)cc2)NC(=O)c2cc(C)on2)OC1=O | 5.59 | 4.90 | > 100 µM | 
22 | CC(=O)O[C@@H](C#N)[C@H](C[C@@H]1CCCNC1=O)NC(=O)[C@H](Cc1ccc(F)cc1)NC(=O)c1cc(C)on1 | 7.19 | 7.17 | > 100 µM | half-life [4]: 50 min; half-life [5]: 42 min; half-life [6]: 64 min
23 | CCCNC(=O)O[C@H](C#N)[C@H](C[C@@H]1CCCNC1=O)NC(=O)[C@H](Cc1ccc(F)cc1)NC(=O)c1cc(C)on1 | 6.74 | 5.66 | > 100 µM | 
24 | Cc1cc(C(=O)N[C@@H](Cc2ccc(F)cc2)C(=O)N[C@@H](C[C@@H]2CCCNC2=O)[C@H](C#N)OC(=O)NC2CC2)no1 | 5.89 | 5.29 | > 100 µM | 
25 | CCCCN1C(=N)[C@@H]([C@H](C[C@@H]2CCCNC2=O)NC(=O)[C@H](Cc2ccc(F)cc2)NC(=O)c2cc(C)on2)OC1=O | 5.60 | 4.90 | > 100 µM | 
26 | Cc1cc(C(=O)N[C@@H](Cc2ccc(F)cc2)C(=O)N[C@@H](C[C@@H]2CCCNC2=O)[C@H]2OC(=O)N(C(C)C)C2=N)no1 | 7.48 | 7.00 | > 100 µM | half-life [4]: > 120 min; half-life [5]: > 120 min; half-life [6]: 76 min; half-life [7]: 74 min; microsomal CLint [8]: 9 µL/min/mg; microsomal CLint [9]: 9 µL/min/mg
27 | Cc1cc(C(=O)N[C@@H](Cc2ccc(F)cc2)C(=O)N[C@@H](C[C@@H]2CCCNC2=O)[C@H](C#N)OC(=O)C(C)C)no1 | 6.62 | 5.58 | > 100 µM | 
28 | CNC(=O)O[C@@H](C#N)[C@H](C[C@@H]1CCCNC1=O)NC(=O)[C@H](Cc1ccc(F)cc1)NC(=O)c1cc(C)on1 | 7.15 | 6.21 | > 100 µM | 
29 | CCN1C(=N)[C@@H]([C@H](C[C@@H]2CCCNC2=O)NC(=O)[C@H](Cc2ccc(F)cc2)NC(=O)c2cc(C)on2)OC1=O | 6.66 | 5.36 | > 100 µM | 
30 | Cc1cc(C(=O)N[C@@H](Cc2ccc(F)cc2)C(=O)N[C@@H](C[C@@H]2CCCNC2=O)[C@@H](C#N)OC(=O)NC(C)C)no1 | 7.03 | 5.76 | > 100 µM | 
31 | Cc1cc(C(=O)N[C@@H](Cc2ccc(F)cc2)C(=O)N[C@@H](C[C@@H]2CCCNC2=O)[C@H](C#N)OC(=O)N2CCOCC2)no1 |  | < 4.00 | > 100 µM | half-life [5]: > 120 min; Drug metabolism [11]: Metabolite_Notdetected
